This note sets out measurements from ChEMBL document CHEMBL1138475, “Conformationally constrained fatty acid ethanolamides as cannabinoid and vanilloid receptor probes” (J Med Chem, 2009).

The target in one assay is Cannabinoid receptor 2 (Homo sapiens, UniProt P34972). As to the kind of experiment: Displacement of [3H]CP-55940 from human recombinant CB2 receptor expressed in HEK293 cell membrane. Type of assay: cell membranes. (In general: In a radioligand displacement assay an active substance lowers the binding of a labelled ligand.)
Assay [1] deals with T1, Transient receptor potential cation channel subfamily V member 1 (Homo sapiens, UniProt Q8NER1). As to the kind of experiment: Agonist activity at human recombinant TRPV1 expressed in HEK293 cells assessed as increase in intracellular calcium level. Type of assay: functional, cell-based. In outline:
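Stably transfected HEK-293 cells loaded 1 h at 25 °C with 4 µM Fluo-4 AM, washed, resuspended in Tyrode's buffer pH 7.4. Efficacy relative to 4 µM ionomycin. EC50 is the concentration giving half-maximal [Ca2+]i rise, by sigmoidal fit. At least triplicate.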

The target in assay [2] is Cannabinoid receptor 1 (Homo sapiens, UniProt P21554). As to the kind of experiment: Displacement of [3H]CP-55940 from human recombinant CB1 receptor expressed in HEK293 cell membrane. Type of assay: cell membranes.
Assay [3] has as its target Cannabinoid receptor 1 (Mus musculus, UniProt P47746). As to the kind of experiment: Agonist activity at CB1 receptor expressed in mouse brain membrane by [35S]GTPgammaS binding assay. It is filed as functional, cell membranes. In a few lines:
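Mouse brain membranes (10 µg/mL) preincubated 30 min at 30 °C with adenosine deaminase 0.5 U/mL, in Tris buffer with MgCl2, EDTA, NaCl, DTT, 0.1% BSA, 0.1 nM [35S]GTPγS, 30 µM GDP; compounds 60 min at 30 °C. Nonspecific with 30 µM GTPγS. Filtration, scintillation counting. 0.1% DMSO vehicle. Basal subtracted; EC50 and Emax by sigmoid nonlinear regression.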
For orientation: GTPγS resists hydrolysis and so accumulates on activated G proteins.

The target in assay [4] is T1, Transient receptor potential cation channel subfamily V member 1. As to the kind of experiment: Agonist activity at human recombinant TRPV1 expressed in HEK293 cells assessed as increase in intracellular calcium level relative to ionomycin. It is filed as functional, cell-based. In outline:
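Stably transfected HEK-293 cells loaded 1 h at 25 °C with 4 µM Fluo-4 AM, washed, resuspended in Tyrode's buffer pH 7.4. Fluorescence (ex 488/em 516 nm) read at 25 °C with stirring, before and after compound at various concentrations. Efficacy relative to 4 µM ionomycin. EC50 is the concentration giving half-maximal [Ca2+]i rise, by sigmoidal fit. At least triplicate.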

Broadly, the Ki is the equilibrium dissociation constant of an inhibitor or competing ligand from its target. As usually defined, the EC50 is the midpoint of the concentration-response curve. For orientation: Emax means the maximal effect, on the per cent scale that the assay sets.

The structures appear in SMILES notation.

Chain of Cannabinoid receptor 1 (Homo sapiens, UniProt P21554) (P21554 whole entry): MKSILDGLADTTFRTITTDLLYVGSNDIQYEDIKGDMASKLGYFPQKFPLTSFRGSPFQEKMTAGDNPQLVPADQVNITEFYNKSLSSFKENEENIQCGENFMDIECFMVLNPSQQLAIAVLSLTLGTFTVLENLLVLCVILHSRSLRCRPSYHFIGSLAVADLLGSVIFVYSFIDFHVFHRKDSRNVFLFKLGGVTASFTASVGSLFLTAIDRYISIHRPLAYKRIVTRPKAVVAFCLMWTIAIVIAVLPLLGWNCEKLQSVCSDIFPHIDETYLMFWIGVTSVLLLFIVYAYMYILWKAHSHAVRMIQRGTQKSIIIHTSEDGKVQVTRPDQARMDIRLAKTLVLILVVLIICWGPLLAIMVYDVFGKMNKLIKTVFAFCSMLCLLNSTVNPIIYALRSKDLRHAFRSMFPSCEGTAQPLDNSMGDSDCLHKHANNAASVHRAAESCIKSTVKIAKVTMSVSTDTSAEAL
Chain of Cannabinoid receptor 2 (P34972 whole entry): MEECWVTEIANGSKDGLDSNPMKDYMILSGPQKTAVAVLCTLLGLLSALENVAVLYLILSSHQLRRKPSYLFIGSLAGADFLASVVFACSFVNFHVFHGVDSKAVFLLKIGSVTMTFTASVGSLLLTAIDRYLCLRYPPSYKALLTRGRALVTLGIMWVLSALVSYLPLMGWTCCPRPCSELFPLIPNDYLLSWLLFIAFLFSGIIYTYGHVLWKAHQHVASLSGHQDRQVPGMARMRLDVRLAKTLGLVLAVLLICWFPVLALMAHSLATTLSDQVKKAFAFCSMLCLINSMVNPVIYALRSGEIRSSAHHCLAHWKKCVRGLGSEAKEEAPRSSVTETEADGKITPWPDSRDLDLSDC
T1 sequence (Q8NER1 whole entry): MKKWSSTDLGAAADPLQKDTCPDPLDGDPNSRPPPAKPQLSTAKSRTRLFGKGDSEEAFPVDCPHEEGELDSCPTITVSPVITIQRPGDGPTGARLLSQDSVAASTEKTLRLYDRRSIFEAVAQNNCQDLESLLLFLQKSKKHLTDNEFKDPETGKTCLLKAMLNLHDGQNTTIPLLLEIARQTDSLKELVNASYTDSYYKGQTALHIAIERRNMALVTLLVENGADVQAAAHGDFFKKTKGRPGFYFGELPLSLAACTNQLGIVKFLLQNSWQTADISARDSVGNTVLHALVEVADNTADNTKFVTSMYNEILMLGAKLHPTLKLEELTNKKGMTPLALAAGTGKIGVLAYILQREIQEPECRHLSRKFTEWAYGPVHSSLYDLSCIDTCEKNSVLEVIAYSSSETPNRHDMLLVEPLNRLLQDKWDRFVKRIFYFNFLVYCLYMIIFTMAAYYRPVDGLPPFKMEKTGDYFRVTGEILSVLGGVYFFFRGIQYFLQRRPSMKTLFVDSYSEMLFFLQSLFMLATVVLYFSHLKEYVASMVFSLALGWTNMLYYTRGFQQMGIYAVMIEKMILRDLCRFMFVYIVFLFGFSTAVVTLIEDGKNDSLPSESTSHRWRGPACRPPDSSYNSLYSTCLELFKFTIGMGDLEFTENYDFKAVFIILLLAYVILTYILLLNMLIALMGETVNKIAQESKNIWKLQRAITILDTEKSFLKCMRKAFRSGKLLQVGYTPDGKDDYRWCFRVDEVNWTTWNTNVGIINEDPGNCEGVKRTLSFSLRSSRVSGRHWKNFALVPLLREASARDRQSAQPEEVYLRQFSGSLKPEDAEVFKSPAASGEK
Chain of Cannabinoid receptor 1 (Mus musculus, UniProt P47746) (P47746 whole entry): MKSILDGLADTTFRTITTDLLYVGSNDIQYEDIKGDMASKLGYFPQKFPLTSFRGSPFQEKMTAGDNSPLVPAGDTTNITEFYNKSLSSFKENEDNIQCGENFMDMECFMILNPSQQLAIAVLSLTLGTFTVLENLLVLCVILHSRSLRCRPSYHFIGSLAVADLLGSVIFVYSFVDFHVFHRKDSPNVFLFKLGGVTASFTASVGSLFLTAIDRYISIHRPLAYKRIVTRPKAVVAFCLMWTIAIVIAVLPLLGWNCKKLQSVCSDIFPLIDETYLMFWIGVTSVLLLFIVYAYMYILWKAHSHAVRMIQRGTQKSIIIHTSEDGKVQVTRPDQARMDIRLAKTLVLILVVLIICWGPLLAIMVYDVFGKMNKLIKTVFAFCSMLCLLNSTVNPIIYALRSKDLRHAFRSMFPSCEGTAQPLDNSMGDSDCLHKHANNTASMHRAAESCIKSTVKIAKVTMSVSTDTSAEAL

As to `CCCCCCCC/C=C\CCCCCCCC(=O)NCCO` [OLEOYLETHANOLAMIDE], the Ki on Cannabinoid receptor 2 was > 10000 nM. The EC50 in assay [1] was found to be 3650 nM.

Turning to `CCCCCCCCCCCCCCCC(=O)NCCO` [PALMIDROL], the Ki at Cannabinoid receptor 2 and on Cannabinoid receptor 1 [2] was > 5000 nM each time. Also, the EC50 in assay [1] was > 10000 nM.

For the compound `CCCCCCCCCCCCCCCC(=O)N[C@@H]1C[C@H]1O` (racemic), the Ki on Cannabinoid receptor 2 and at Cannabinoid receptor 1 [2] was > 10000 nM throughout. Also, the EC50 in assay [1] came out at 40 nM.

For `CCCCC/C=C\C/C=C\C/C=C\C/C=C\CCCC(=O)N[C@H]1C[C@@H]1O`, the EC50 amounted to 2550 nM at Cannabinoid receptor 1 [3] and 47 nM in assay [1]. At Cannabinoid receptor 2, the Ki was 290 nM. Besides, in assay [4], the Emax came out at 75.7%.

In the case of `CCCCC/C=C\C/C=C\C/C=C\C/C=C\CCCC(=O)N[C@@H]1C[C@@H]1O` [listing 1 of 2 here], the Emax in assay [4] was found to be 76.5%.

Consider `CCCCCCCC/C=C\CCCCCCCC(=O)N[C@@H]1C[C@@H]1O` [listing 1 of 2 here], for which the Ki on Cannabinoid receptor 2 was found to be 2040 nM. Further, in assay [1], the EC50 was 150 nM.

On to `CCCCC/C=C\C/C=C\C/C=C\C/C=C\CCCC(=O)NCCO` [ANANDAMIDE], for which, in assay [1], the EC50 was found to be 200 nM.

In the case of `CCCCCCCC/C=C\CCCCCCCC(=O)N[C@@H]1C[C@H]1O` [listing 1 of 2 here], the Ki on Cannabinoid receptor 2 is 4410 nM. In addition, in assay [1], the EC50 came to 13 nM.

As for `CCCCC/C=C\C/C=C\C/C=C\C/C=C\CCCC(=O)N[C@@H]1C[C@H]1O` [listing 1 of 2 here], the EC50 came out at 780 nM at Cannabinoid receptor 1 [3] and 23 nM in assay [1]. The Ki at Cannabinoid receptor 2 came out at 190 nM.

In the case of `CCCCCCC(C)(C)c1ccc([C@@H]2C[C@H](O)CC[C@H]2CCCO)c(O)c1` [CP-55940], the Emax in assay [4] is 83%. The EC50 in assay [1] worked out at 10 nM.

In the case of `CCCCCCCCCCCCCCCC(=O)N[C@@H]1C[C@@H]1O` (racemic), the Ki at Cannabinoid receptor 2 and on Cannabinoid receptor 1 [2] was > 10000 nM in each case. Besides, in assay [1], the EC50 amounted to 26400 nM.

For the compound `CCCCC/C=C\C/C=C\C/C=C\C/C=C\CCCC(=O)N[C@@H]1C[C@@H]1O` [listing 2 of 2 here], the Ki at Cannabinoid receptor 2 stood at 200 nM. In addition, the EC50 in assay [1] is 610 nM.

For `CCCCCCCC/C=C\CCCCCCCC(=O)N[C@@H]1C[C@@H]1O` (racemic), the Ki at Cannabinoid receptor 2 turned out to be 340 nM. Further, in assay [1], the EC50 was 3700 nM.

`CCCCCCCC/C=C\CCCCCCCC(=O)N[C@@H]1C[C@H]1O` (racemic): the Ki at Cannabinoid receptor 2 is 380 nM. Besides, the EC50 in assay [1] is 60 nM.

Take `CCCCCCCC/C=C\CCCCCCCC(=O)N[C@@H]1C[C@H]1O` [listing 2 of 2 here]: the Emax in assay [4] amounted to 72.5%.

`COc1cc(CNC(=O)CCCC/C=C/C(C)C)ccc1O` [CAPSAICIN]: the Ki at Cannabinoid receptor 2 was > 10000 nM.

Take `CCCCC/C=C\C/C=C\C/C=C\C/C=C\CCCC(=O)N[C@@H]1C[C@H]1O` (racemic): at Cannabinoid receptor 2, the Ki came out at 240 nM. Further, the EC50 in assay [1] came out at 50 nM.

Take `CCCCC/C=C\C/C=C\C/C=C\C/C=C\CCCC(=O)N[C@H]1C[C@H]1O`: the Ki on Cannabinoid receptor 2 worked out at 190 nM. Moreover, the Emax in assay [4] came to 65.8%. Further, in assay [1], the EC50 was found to be 2400 nM.

Consider `CCCCC/C=C\C/C=C\C/C=C\C/C=C\CCCC(=O)N[C@@H]1C[C@@H]1O` (racemic), for which the Ki on Cannabinoid receptor 2 was 150 nM. Moreover, in assay [1], the EC50 stood at 1900 nM.

On to `CCCCCCCC/C=C\CCCCCCCC(=O)N[C@@H]1C[C@@H]1O` [listing 2 of 2 here], for which the Emax in assay [4] was 62.5%.

With `CCCCC/C=C\C/C=C\C/C=C\C/C=C\CCCC(=O)N[C@@H]1C[C@H]1O` [listing 2 of 2 here], the Emax in assay [4] is 80.3%.
